The values that follow come from paper PMC11234860 (Chemical Science, 2024).

Assay [1] deals with Siglec-9 (Siglec-9d1–d3-Fc) (Homo sapiens, UniProt Q9Y336). Put plainly: 19F T2 CPMG filtered NMR competitive displacement assay, Siglec-9. The format is binding. The method, boiled down: (§1)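 Siglec-15 ECD (d1–d2, residues 20–263) fused to mVENUS, or Siglec-9 d1–d3 (residues 18–336) fused to human IgG1 Fc with C-terminal His6. Both transiently expressed in HEK293F and purified by Ni-NTA then SEC. Siglec-9 15 μM or Siglec-15 25 μM, with 10 equiv difluoroacetamide spy, titrated with increasing competitor equivalents. One decoupled 19F CPMG spectrum per sample (200 ms filter) at 600 MHz, 298 K, in 20 mM Tris pH 8, 300 mM NaCl, 10% D2O, with 100 μM TFA reference.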

In assay [2] the target is T1, Siglec-15 (Siglec-15d1–d2-mVENUS) (Homo sapiens, UniProt Q6ZMC9).
T1 sequence (Q6ZMC9 20-263): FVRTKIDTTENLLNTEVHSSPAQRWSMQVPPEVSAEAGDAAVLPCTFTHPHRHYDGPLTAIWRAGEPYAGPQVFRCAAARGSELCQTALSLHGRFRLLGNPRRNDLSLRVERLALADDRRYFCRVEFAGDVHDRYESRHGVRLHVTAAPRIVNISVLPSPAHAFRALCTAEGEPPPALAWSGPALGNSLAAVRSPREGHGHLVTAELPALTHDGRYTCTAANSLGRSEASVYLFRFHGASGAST
In words: 19F T2 CPMG filtered NMR competitive displacement assay, Siglec-15. The format is binding. The method, boiled down:
as §1

The mark [3] stands for this setting: read-out: lower KD limit, semiquantitative, from displacement.

Sequence of Siglec-9 (Siglec-9d1–d3-Fc) (Q9Y336 18-336): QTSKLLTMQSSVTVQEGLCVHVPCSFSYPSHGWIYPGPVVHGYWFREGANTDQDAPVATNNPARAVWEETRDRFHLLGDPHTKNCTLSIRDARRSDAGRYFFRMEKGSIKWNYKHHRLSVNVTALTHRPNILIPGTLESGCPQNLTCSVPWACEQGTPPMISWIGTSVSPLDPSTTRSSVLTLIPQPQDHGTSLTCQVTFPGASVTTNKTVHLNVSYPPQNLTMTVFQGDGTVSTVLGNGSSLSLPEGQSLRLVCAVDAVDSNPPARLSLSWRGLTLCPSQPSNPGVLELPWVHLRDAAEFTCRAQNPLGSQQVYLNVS

Take “6′-sialyl N-acetyl-D-lactosamine aminoethylglycoside [α2,6SLN]”: the “displacement of the spy molecule” value in assay [1] (320 equivalents of competitor, Siglec-9 15 μM + 10 equiv diF α2,6SLN) stood at 21%; in assay [2] (300 equivalents of competitor, Siglec-15 25 μM + 10 equiv diF α2,6SLN), 22%. The Kd in assay [1] (setting [3]) was at least 3 mM; in assay [2] (setting [3]), at least 5 mM.

As usually defined, the Kd is the constant that tells how readily two partners part at equilibrium.
